The target of the experiment is T1, 5'-nucleotidase (Rattus norvegicus, UniProt P21588).
T1 sequence (P21588 whole entry): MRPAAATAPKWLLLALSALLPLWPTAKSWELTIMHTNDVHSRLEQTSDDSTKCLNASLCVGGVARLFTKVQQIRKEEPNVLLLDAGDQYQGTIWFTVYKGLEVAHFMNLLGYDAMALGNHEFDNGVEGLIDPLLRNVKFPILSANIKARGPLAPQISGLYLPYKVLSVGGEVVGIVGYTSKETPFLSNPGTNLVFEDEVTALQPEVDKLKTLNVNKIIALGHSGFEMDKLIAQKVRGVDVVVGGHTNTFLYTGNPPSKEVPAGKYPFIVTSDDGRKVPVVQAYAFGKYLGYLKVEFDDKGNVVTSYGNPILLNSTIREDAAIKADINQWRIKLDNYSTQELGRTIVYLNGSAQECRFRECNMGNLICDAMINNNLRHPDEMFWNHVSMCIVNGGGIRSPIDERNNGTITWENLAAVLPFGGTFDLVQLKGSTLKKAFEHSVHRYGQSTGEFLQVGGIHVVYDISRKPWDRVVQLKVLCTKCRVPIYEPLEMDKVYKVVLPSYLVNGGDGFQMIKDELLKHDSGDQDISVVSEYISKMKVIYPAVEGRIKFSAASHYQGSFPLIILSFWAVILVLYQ
Kind of experiment: Inhibition of rat recombinant ecto-5'-nucleotidase using [3H]AMP substrate. In a few lines:
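Purified recombinant rat enzyme in a radioactive assay with [3H]AMP as substrate at 5 μM (near Km). Compounds were screened first at 100 and 10 μM. Full concentration–response curves were run for potent compounds to obtain IC50. Inhibition mechanism: 10 substrate concentrations at three inhibitor concentrations, with velocity normalized to Vmax without inhibitor.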

A word on the IC50: it is the concentration that inhibits the measured activity by half.

The structures appear in SMILES notation.

Regarding `NS(=O)(=O)c1ccc(NC(=O)c2cc3cc(Cl)cc(Cl)c3oc2=O)cc1`, the half-inhibitory concentration (IC50) was 74.8 µM.

For `CCOc1ccc(C(=O)NC(=S)Nc2ccc(S(N)(=O)=O)cc2)cc1Cl`, the IC50 turned out to be 46.5 µM.

Take `NS(=O)(=O)c1ccc(N/N=C/c2ccccc2O)c([N+](=O)[O-])c1`: the half-maximal inhibitory concentration (IC50) stood at 9.46 µM.

For the compound `NS(=O)(=O)c1cc(Cl)c(NC(=O)c2c(O)[nH]c3ccccc3c2=O)c(Cl)c1`, the IC50 came to 15.5 µM.

Consider `Cc1c(NC(=O)c2ccc3c(c2)NC(=O)CO3)c(=O)n(-c2ccccc2)n1C`, for which the IC50 turned out to be 50.9 µM.

For the compound `COc1cccc2cc(C(=O)Nc3ccc(S(N)(=O)=O)cc3)c(=O)oc12`, the IC50 was found to be 16.6 µM.

For `Cc1oc(-c2ccc(Cl)cc2)cc1C(=O)Nc1ccc(S(N)(=O)=O)cc1`, the IC50 amounted to 45.1 µM.

`NS(=O)(=O)c1ccc(N/N=C/c2c(O)ccc3ccccc23)c([N+](=O)[O-])c1`: the half-inhibitory concentration (IC50) stood at 6.54 µM.

Take `O=C(NC(=S)Nc1ccc(S(=O)(=O)c2ccc(NC(=S)NC(=O)c3ccccc3)cc2)cc1)c1ccccc1`: the IC50 was 7.1 µM.

Regarding `NS(=O)(=O)c1ccc(N/N=C/c2cccc(O)c2)c([N+](=O)[O-])c1`, the IC50 was found to be 18.4 µM.

Take `NS(=O)(=O)c1ccc(N/N=C/c2cccc(Oc3ccccc3)c2)c([N+](=O)[O-])c1`: the IC50 was 3.99 µM.

With `NS(=O)(=O)c1ccc(N/N=C/c2ccc(O)cc2)c([N+](=O)[O-])c1`, the concentration for half-maximal inhibition (IC50) stood at 8.03 µM.
